Calls of active or inactive are those of the source. No cut-off for these calls is given here.
Columns and labels:
Sclerotinia sclerotiorum [1] = assay: Antifungal activity against Sclerotina sclerotiorum assessed as growth inhibition at 0.10 mM after 48 hrs; assay type: functional
Outline: (§1)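 S. sclerotiorum clone #33 radial growth assay: mycelial plugs (4 mm, from 3-day-old PDA plates) placed upside down in wells of minimal medium containing compound diluted from 50 mM DMSO stock. Medium-only controls contained 1% DMSO. […] Run in triplicate, at least three times.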

Sclerotinia sclerotiorum [2] = assay: Antifungal activity against Sclerotina sclerotiorum assessed as growth inhibition at 0.50 mM after 48 hrs; assay type: functional; outline: as §1
Sclerotinia sclerotiorum [3] = assay: Inhibition of Sclerotina sclerotiorums brassinin glucosyl transferase assessed as percent relative activity in relative to brassinin at 0.60 mM; set-up: scale not given: the % may be the effect or the level left
Outline: (§2)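 Crude cell-free homogenate from clone #33 grown 7 days in PDB, induced with camalexin (0.05 mM final, 24 h). Mycelia were ground in ice-cold 50 mM Tris-HCl pH 8.0 buffer and centrifuged at 58,545g for 40 min. Inhibitor (from DMSO) was preincubated 30 min at room temperature with extract and UDPG (0.3 mM final). Brassinin (0.3 mM) was added, then 60 min incubation, EtOAc extraction and HPLC quantification of glucosylbrassinin. Protein measured by Bradford. Relative activity = specific activity vs brassinin-only control. Triplicate.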

Sclerotinia sclerotiorum [4] = assay: Inhibition of Sclerotina sclerotiorums brassinin glucosyl transferase assessed as specific activity at 0.30 mM; outline: as §2
Sclerotinia sclerotiorum [5] = assay: Inhibition of Sclerotina sclerotiorums brassinin glucosyl transferase assessed as specific activity at 0.60 mM; outline: as §2
Sclerotinia sclerotiorum [6] = assay: Antifungal activity against Sclerotina sclerotiorum assessed as growth inhibition at 0.30 mM after 48 hrs; assay type: functional; outline: as §1
Sclerotinia sclerotiorum [7] = assay: Inhibition of Sclerotina sclerotiorums brassinin glucosyl transferase assessed as percent relative activity in relative to brassinin at 0.30 mM; set-up: scale not given: the % may be the effect or the level left; outline: as §2
[8] = Metabolic stability assessed as half life in Sclerotina sclerotiorum at 0.10 mM; assay type: ADME, organism-based; settings: sclerotinia sclerotiorum, Sclerotinia sclerotiorum (whole organism)
Outline: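 Four-day-old mycelial cultures in minimal medium (22 °C, 120 rpm, constant light) received inhibitor (0.050 or 0.10 mM final, in CH₃CN at 0.5% v/v). After 10 min, brassinin (0.05 mM final) was added. Samples were withdrawn over time, EtOAc-extracted and analysed by HPLC-DAD for remaining brassinin. Half-life of brassinin was compared with brassinin-only cultures. An uninoculated medium control was included.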

[9] = Metabolic stability assessed as half life in Sclerotina sclerotiorum; assay type: ADME, organism-based; settings: sclerotinia sclerotiorum, Sclerotinia sclerotiorum (whole organism)
Outline: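 S. sclerotiorum clone #33 mycelial plugs were grown 4 days in minimal medium at 22 ± 1 °C, shaken at 120 rpm under constant light. Compound (0.050 or 0.10 mM final, in CH₃CN 0.5% v/v) was added, then brassinin (0.05 mM final) 10 min later. Samples taken over time were extracted with EtOAc, brassinin was measured by HPLC-DAD, and brassinin half-life was compared with brassinin-only cultures.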

[10] = Metabolic stability assessed as half life in Sclerotina sclerotiorum at less than 0.01 mM; assay type: ADME, organism-based; settings: sclerotinia sclerotiorum, Sclerotinia sclerotiorum (whole organism)
Sclerotinia sclerotiorum [11] = assay: Antifungal activity against Sclerotina sclerotiorum assessed as growth inhibition at 0.05 mM after 48 hrs; assay type: functional; outline: as §1
Sclerotinia sclerotiorum [12] = assay: Antifungal activity against Sclerotina sclerotiorum assessed as growth inhibition at 0.01 mM after 48 hrs; assay type: functional
[13] = Metabolic stability assessed as half life in Sclerotina sclerotiorum at 0.03 mM; assay type: ADME, organism-based; settings: sclerotinia sclerotiorum, Sclerotinia sclerotiorum (whole organism)

Activity (Sclerotinia sclerotiorum [3])	Activity (10^-10.mol/mg/min) (Sclerotinia sclerotiorum [4])	Activity (10^-10.mol/mg/min) (Sclerotinia sclerotiorum [5])	Activity (Sclerotinia sclerotiorum [7])	half-life at 100 µM [8]	half-life [10]	half-life at 30 µM [13]	SMILES	inhibition at 100 µM (Sclerotinia sclerotiorum [1])	inhibition at 500 µM (Sclerotinia sclerotiorum [2])	Activity (Sclerotinia sclerotiorum [1])	inhibition at 300 µM (Sclerotinia sclerotiorum [6])	half-life [9]	inhibition at 50 µM (Sclerotinia sclerotiorum [11])	inhibition at 10 µM (Sclerotinia sclerotiorum [12])	Activity (Sclerotinia sclerotiorum [6])	Activity (Sclerotinia sclerotiorum [2])
							c1ccc2[nH]c(-c3cscn3)nc2c1 [THIABENDAZOLE]	86%	93%							
37%	0.75	0.55	50%	9 h			CSC(=S)NCc1coc2ccccc12		45%	inactive	23%					
							CSC(=S)NCc1c[nH]c2ccccc12 [BRASSININ]	37%			100%	9 h				
39%	0.59	0.59	39%				c1ccc(-c2cc3ccccc3[nH]2)cc1									
27%	0.63	0.41	42%		2 h		CSC(=S)NCc1cc2ccccc2[nH]1 [ISOBRASSININ]	48%			100%					
29%	0.55	0.43	37%				Fc1cccc2[nH]cc(-c3ccccc3)c12						100%	47%		
75%	1.22	1.12	81%				CSC(=S)NCc1csc2ccccc12	10%	89%		63%					
42%	0.79	0.63	53%				c1ccc(-c2coc3ccccc23)cc1	32%	80%		64%					
50%	1.02	0.75	68%				CSC(=S)NCc1c[nH]c2ncccc12		65%	inactive	28%					
63%	0.97	1	66%				Fc1ccc2c(-c3nccs3)c[nH]c2c1									
100%	1.51	1.49	100%				COC(=O)c1cnn2ccc(OC)cc12		20%						inactive	
13%	0.35	0.19	23%	10 h			c1ccc(-c2c[nH]c3ccccc23)cc1 [3-PHENYLINDOLE]	100%					93%	78%		
29%	0.64	0.43	43%			6 h	CSC(=S)NCc1cc2ccccc2o1	32%			100%					
56%	0.95	0.84	63%				c1ccc2c(-c3nccs3)c[nH]c2c1 [CAMALEXIN]	100%					81%			
99%	1.47	1.48	98%				COc1ccn2ncc(CNC(=S)SC)c2c1									
48%	0.81	0.72	54%				Fc1ccc2[nH]cc(-c3nccs3)c2c1 [5-FLUOROCAMALEXIN]	70%			85%		61%			
100%	1.58	1.53	100%				CC(=O)Nc1cnc2ccccc2c1									inactive
13%	0.34	0.2	23%	10 h			Fc1ccc2c(-c3ccccc3)c[nH]c2c1 [6-FLUORO-3-PHENYLINDOLE]	93%					87%	65%		

Reference: ChEMBL document CHEMBL1149637, “Design, synthesis, and evaluation of potential inhibitors of brassinin glucosyltransferase, a phytoalexin detoxifying enzyme from Sclerotinia sclerotiorum” (Bioorg Med Chem, 2007)
